Experimental data reported in paper PMC10851409 (ACS Omega, 2024).

What was measured:
[1] = target: T1, bovine serum albumin (BSA) (Bos taurus, UniProt P02769); assay: UV–vis absorption titration of BSA; assay type: binding; settings: pH 7.4; for Enthalpy ΔH / Entropy ΔS: from Kb at 298 and 308 K
Procedure, shortened: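 Peltier-thermostatted spectrophotometer, 1 cm quartz cell, 1 nm slit, spectra over 200–500 nm. BSA in PBS pH 7.4 titrated with test compound (2.46–22.22 μM) and read at 279 nm; ligand-alone absorbance also recorded. Run at 298 and 308 K. Kb taken from the […] of the Benesi–Hildebrand plot, A0/(A–A0) versus 1/[compound]; thermodynamic parameters derived from Kb at both temperatures.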

[2] = target: T1, bovine serum albumin (BSA); assay: Time-resolved fluorescence decay of BSA; assay type: binding; settings: 298 K; for α1 / α2 / α3 / τ1 / τ2 / τ3: triexponential fitting
Procedure, shortened: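 Time-correlated single-photon counting with pulsed nanosecond LED excitation at 280 nm, 298 K. Instrument response recorded with a scattering solution; 114 ps per channel. Decays fitted as a sum of exponentials by nonlinear least-squares reconvolution, with pre-exponential factors normalized to 1 and errors taken as three standard deviations. Fit judged by χ2 and weighted residuals; average lifetime from triexponential fits.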

[3] = target: T1, bovine serum albumin (BSA); assay: Steady-state fluorescence quenching of BSA; assay type: binding; settings: for Number of binding sites n / Stern–Volmer constant Ksv / Bimolecular quenching rate parameter kq: 298 K; for Stern–Volmer constant Ksv: pH 7.4; for Bimolecular quenching rate parameter kq: τo = 10^–8 s; for Fluorescence quenching mechanism: BSA fluorescence, kq compared with 2.0 × 10^10 m^–1 s^–1
Procedure, shortened: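 BSA stock in PBS pH 7.4, with concentration set from absorbance (ε 43,824 M–1 cm–1); test compounds from DMSO stocks, 2.46–22.22 μM. Emission recorded in a 1.0 cm quartz cuvette at 298 K with excitation at 280 nm and 5 nm excitation/emission bandwidths. Stern–Volmer and modified Stern–Volmer plots analysed; kq calculated using τo of 10–8 s for native BSA.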

Plasmodium falciparum = settings: read-out: IC50 antiplasmodial; P. falciparum; cited from earlier work

T1 sequence (P02769 25-607): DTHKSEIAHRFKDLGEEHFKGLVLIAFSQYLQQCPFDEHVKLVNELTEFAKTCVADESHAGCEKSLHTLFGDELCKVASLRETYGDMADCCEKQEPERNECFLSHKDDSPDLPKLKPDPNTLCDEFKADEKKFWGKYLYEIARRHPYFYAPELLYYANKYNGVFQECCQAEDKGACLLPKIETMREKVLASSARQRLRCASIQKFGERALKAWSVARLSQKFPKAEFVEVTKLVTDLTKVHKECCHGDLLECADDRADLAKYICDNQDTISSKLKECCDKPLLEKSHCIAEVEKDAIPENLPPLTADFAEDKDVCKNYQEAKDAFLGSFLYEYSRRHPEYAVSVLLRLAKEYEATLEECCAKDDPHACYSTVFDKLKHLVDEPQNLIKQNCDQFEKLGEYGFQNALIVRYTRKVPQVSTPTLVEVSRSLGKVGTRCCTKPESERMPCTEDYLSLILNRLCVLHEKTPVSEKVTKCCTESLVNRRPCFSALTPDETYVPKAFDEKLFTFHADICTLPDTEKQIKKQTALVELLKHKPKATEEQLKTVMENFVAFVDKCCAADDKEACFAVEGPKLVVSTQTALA

Gibbs free energy ΔG ([1]; 298 K)	Gibbs free energy ΔG ([1]; 308 K)	Enthalpy ΔH [1]	Entropy ΔS [1]	τavg (average fluorescence lifetime of BSA) ([2]; ligand 2.46 μm)	α1 ([2]; ligand 2.46 μm) [%]	α2 ([2]; ligand 2.46 μm) [%]	α3 ([2]; ligand 2.46 μm) [%]	τ1 ([2]; ligand 2.46 μm)	τ2 ([2]; ligand 2.46 μm)	τ3 ([2]; ligand 2.46 μm)	τavg (average fluorescence lifetime of BSA) ([2]; ligand 9.52 μm)	α1 ([2]; ligand 9.52 μm) [%]	α2 ([2]; ligand 9.52 μm) [%]	α3 ([2]; ligand 9.52 μm) [%]	τ1 ([2]; ligand 9.52 μm)	τ2 ([2]; ligand 9.52 μm)	τ3 ([2]; ligand 9.52 μm)	τavg (average fluorescence lifetime of BSA) ([2]; ligand 16.09 μm)	α1 ([2]; ligand 16.09 μm) [%]	SMILES	also measured
–24.28 kJ mol^–1	–23.68 kJ mol^–1	–42.16 kJ mol^–1	–0.06 kJ mol^–1	6.2	26.45	67.78	5.77	2.971	6.871	0.8793	6.2	30.06	64.04	5.91	3.0512	6.967	0.8022	6.1	28.92	CC(C)=CCc1c(O)c(CC=C(C)C)c2oc3c(O)ccc(O)c3c(=O)c2c1O [gartanin]	α2 ([2]; ligand 16.09 μm): 64.86%; α3 ([2]; ligand 16.09 μm): 6.22%; τ1 ([2]; ligand 16.09 μm): 2.945; τ2 ([2]; ligand 16.09 μm): 6.882; τ3 ([2]; ligand 16.09 μm): 0.8547; τavg (average fluorescence lifetime of BSA) ([2]; ligand 22.22 μm): 6.2; α1 ([2]; ligand 22.22 μm): 30.4%; α2 ([2]; ligand 22.22 μm): 60.86%; α3 ([2]; ligand 22.22 μm): 8.74%; τ1 ([2]; ligand 22.22 μm): 3.254; τ2 ([2]; ligand 22.22 μm): 7.004; τ3 ([2]; ligand 22.22 μm): 0.9952; Number of binding sites n [3]: 1; Stern–Volmer constant Ksv [3]: 2.57 × 10^4 L mol^–1; Bimolecular quenching rate parameter kq [3]: 2.57 × 10^12; Fluorescence quenching mechanism [3]: static quenching
–20.52 kJ mol^–1	–19.22 kJ mol^–1	–59.26 kJ mol^–1	–0.13 kJ mol^–1	6.6	8.67	55.5	35.83	2.2687	5.696	7.962	6.7	13.49	84.08	2.43	2.6997	6.576	14.2863	6.8	9.59	C[C@H]1C(=O)CC[C@@H]2[C@]1(C)CC[C@H]1[C@@]2(C)CC[C@@]2(C)[C@@H]3CC(C)(C)CC[C@]3(C)CC[C@]12C [friedelin]	IC50 (Plasmodium falciparum): 7.2 µM; α2 ([2]; ligand 16.09 μm): 86.56%; α3 ([2]; ligand 16.09 μm): 3.85%; τ1 ([2]; ligand 16.09 μm): 2.21; τ2 ([2]; ligand 16.09 μm): 6.354; τ3 ([2]; ligand 16.09 μm): 14.127; τavg (average fluorescence lifetime of BSA) ([2]; ligand 22.22 μm): 6.5; α1 ([2]; ligand 22.22 μm): 25.73%; α2 ([2]; ligand 22.22 μm): 71.9%; α3 ([2]; ligand 22.22 μm): 2.37%; τ1 ([2]; ligand 22.22 μm): 3.978; τ2 ([2]; ligand 22.22 μm): 7.1; τ3 ([2]; ligand 22.22 μm): 1.075; Number of binding sites n [3]: 1; Stern–Volmer constant Ksv [3]: 1.47 × 10^4 L mol^–1; Bimolecular quenching rate parameter kq [3]: 1.47 × 10^12; Fluorescence quenching mechanism [3]: static quenching
